Assay results reported in ChEMBL document CHEMBL1649355, “Synthesis and biological evaluation of novel 2,4-disubstituted-1,3-thiazoles as anti-Candida spp. agents” (2011).
Values after ≈ are worked out from the molar mass of the structure shown.

Tests used:
[Candida] sake [1] = Antifungal activity against Candida sake after 24 hrs by broth microdilution method; conditions: Fermentozyma sake
Pichia kudriavzevii [2] = assay: Antifungal activity against Candida krusei after 24 hrs by broth microdilution method
Candida albicans [3] = assay: Antifungal activity against Candida albicans after 24 hrs by broth microdilution method
Nakaseomyces glabratus [4] = assay: Antifungal activity against Candida glabrata after 24 hrs
Candida tropicalis [5] = assay: Antifungal activity against Candida tropicalis after 24 hrs by broth microdilution method
Pichia kudriavzevii [6] = assay: Antifungal activity against Candida krusei after 24 hrs by MTT assay; assay type: functional
Procedure, shortened: (§1)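 Broth microdilution in Sabouraud dextrose broth per NCCLS guidance, tested against clinical Candida isolates (20 strains across species). Compounds dissolved in DMSO and serially diluted to final concentrations of 0.125–256. Inoculum 10³/mL. Each plate carried fungus-only and medium-only controls. Incubated 24 h at 37 °C. MIC reported as range per species.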

Nakaseomyces glabratus [7] = assay: Antifungal activity against Candida glabrata after 24 hrs by MTT assay; assay type: functional
Procedure, shortened: as §1

Candida albicans [8] = assay: Antifungal activity against Candida albicans after 24 hrs by MTT assay; assay type: functional
Procedure, shortened: as §1

[Candida] sake [9] = Antifungal activity against Candida sake after 24 hrs by MTT assay; assay type: functional; conditions: Fermentozyma sake
Procedure, shortened: as §1

Candida tropicalis [10] = assay: Antifungal activity against Candida tropicalis after 24 hrs by MTT assay; assay type: functional
Procedure, shortened: as §1

Row | SMILES | MIC ([Candida] sake [1]) [µg/mL] | MIC (Pichia kudriavzevii [2]) [µg/mL] | MIC (Candida albicans [3]) [µg/mL] | MIC (Nakaseomyces glabratus [4]) [µg/mL] | MIC (Candida tropicalis [5]) [µg/mL] | MIC (Pichia kudriavzevii [6]) [µg/mL] | MIC (Nakaseomyces glabratus [7]) [µg/mL] | MIC (Candida albicans [8]) [µg/mL] | MIC ([Candida] sake [9]) [µg/mL] | MIC (Candida tropicalis [10]) [µg/mL]
1 | COc1ccc(-c2csc(N/N=C\c3ccncc3)n2)cc1 | 32 (≈ 103 µM) | 16 (≈ 51.5 µM) | 0.125 (≈ 0.403 µM) | 0.5 (≈ 1.61 µM) | 16 (≈ 51.5 µM) | – | – | – | – | –
2 | C/C(=N/Nc1nc(-c2ccc(C)cc2)cs1)c1ccncc1 | 32 (≈ 104 µM) | 32 (≈ 104 µM) | 0.5 (≈ 1.62 µM) | 4 (≈ 13 µM) | 32 (≈ 104 µM) | – | – | – | – | –
3 | COc1ccc(-c2csc(N/N=C(/C)c3ccncc3)n2)cc1 | 16 (≈ 49.3 µM) | 128 (≈ 395 µM) | 0.5 (≈ 1.54 µM) | 4 (≈ 12.3 µM) | 32 (≈ 98.6 µM) | – | – | – | – | –
4 | Cc1ccc(-c2csc(N/N=C\c3cccc4ccccc34)n2)cc1 | 32 (≈ 93.2 µM) | 16 (≈ 46.6 µM) | 2 (≈ 5.82 µM) | 16 (≈ 46.6 µM) | 16 (≈ 46.6 µM) | – | – | – | – | –
5 | COc1ccc(-c2csc(N/N=C\c3cccc4ccccc34)n2)cc1 | 16 (≈ 44.5 µM) | 32 (≈ 89 µM) | 4 (≈ 11.1 µM) | 2 (≈ 5.56 µM) | 64 (≈ 178 µM) | – | – | – | – | –
6 | C/C(=N/Nc1nc(-c2ccc(C)cc2)cs1)c1ccc2ccccc2c1 | 16 (≈ 44.8 µM) | 32 (≈ 89.5 µM) | 2 (≈ 5.59 µM) | 0.5 (≈ 1.4 µM) | 4 (≈ 11.2 µM) | – | – | – | – | –
7 | COc1ccc(-c2csc(N/N=C(/C)c3ccc4ccccc4c3)n2)cc1 | 16 (≈ 42.8 µM) | 256 (≈ 685 µM) | 2 (≈ 5.36 µM) | 2 (≈ 5.36 µM) | 64 (≈ 171 µM) | – | – | – | – | –
8 | Cc1ccc(-c2csc(N/N=C\c3ccc4c(c3)OCO4)n2)cc1 | 8 (≈ 23.7 µM) | 64 (≈ 190 µM) | 0.125 (≈ 0.37 µM) | 4 (≈ 11.9 µM) | 16 (≈ 47.4 µM) | – | – | – | – | –
9 | COc1ccc(-c2csc(N/N=C\c3ccc4c(c3)OCO4)n2)cc1 | 8 (≈ 22.6 µM) | 64 (≈ 181 µM) | 0.5 (≈ 1.41 µM) | 4 (≈ 11.3 µM) | 64 (≈ 181 µM) | – | – | – | – | –
10 | Cc1ccc(-c2csc(N/N=C\c3c[nH]c4ccccc34)n2)cc1 | 32 (≈ 96.3 µM) | 32 (≈ 96.3 µM) | 0.125 (≈ 0.376 µM) | 4 (≈ 12 µM) | 64 (≈ 193 µM) | – | – | – | – | –
11 | COc1ccc(-c2csc(N/N=C\c3c[nH]c4ccccc34)n2)cc1 | 8 (≈ 23 µM) | 64 (≈ 184 µM) | 32 (≈ 91.8 µM) | 0.5 (≈ 1.44 µM) | 64 (≈ 184 µM) | – | – | – | – | –
12 | C/C(=N/Nc1nc(-c2ccc(C)cc2)cs1)c1cc2ccccc2oc1=O | – | – | – | – | – | 128 (≈ 341 µM) | 0.5 (≈ 1.33 µM) | 0.125 (≈ 0.333 µM) | 32 (≈ 85.2 µM) | 128 (≈ 341 µM)
13 | COc1ccc(-c2csc(N/N=C(/C)c3cc4ccccc4oc3=O)n2)cc1 | 32 (≈ 81.7 µM) | 32 (≈ 81.7 µM) | 2 (≈ 5.11 µM) | 2 (≈ 5.11 µM) | 2 (≈ 5.11 µM) | – | – | – | – | –
14 | Clc1ccccc1C(c1ccccc1)(c1ccccc1)n1ccnc1 [CLOTRIMAZOLE] | 16 (≈ 46.4 µM) | – | 2 (≈ 5.8 µM) | 2 (≈ 5.8 µM) | – | – | – | – | – | –
15 | OC(Cn1cncn1)(Cn1cncn1)c1ccc(F)cc1F [FLUCONAZOLE] | 32 (≈ 104 µM) | 8 (≈ 26.1 µM) | 4 (≈ 13.1 µM) | 4 (≈ 13.1 µM) | 4 (≈ 13.1 µM) | – | – | – | – | –
